Source: PubChem BioAssay (several laboratories)
Only some compounds are listed: those with a hit (about 3% of all), similar ones and a draw of the others.
CendR NRP1 mod = modulators of CendR peptide binding to human neuropilin-1; O14786; FAM-RPARPAR peptide binding to NRP-1, fluorescence polarization; inhibition, % at 25 µM; hit rate 0.85% among 360,000;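 active = inhibition or corrected inhibition above about 18%, plus a signal ratio from 0.5 to 1.5, limit read from the data, passing the limit was not always enough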
Tn6 DDE FP = DD(E)-Tn6 binding inhibition, primary FP screen | Fibrin DD(E) TRITC-Tn6 fluorescence polarization displacement | AID 720509 | hit rate 0.21% among 370,000 | inhibition, % at 8.3 µM | P02675;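 active = inhibition above a per-campaign cutoff: mean of compounds within control limits plus 3 SD, cut at about 15% in these data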
Target sequence (P02675 whole entry, looked up): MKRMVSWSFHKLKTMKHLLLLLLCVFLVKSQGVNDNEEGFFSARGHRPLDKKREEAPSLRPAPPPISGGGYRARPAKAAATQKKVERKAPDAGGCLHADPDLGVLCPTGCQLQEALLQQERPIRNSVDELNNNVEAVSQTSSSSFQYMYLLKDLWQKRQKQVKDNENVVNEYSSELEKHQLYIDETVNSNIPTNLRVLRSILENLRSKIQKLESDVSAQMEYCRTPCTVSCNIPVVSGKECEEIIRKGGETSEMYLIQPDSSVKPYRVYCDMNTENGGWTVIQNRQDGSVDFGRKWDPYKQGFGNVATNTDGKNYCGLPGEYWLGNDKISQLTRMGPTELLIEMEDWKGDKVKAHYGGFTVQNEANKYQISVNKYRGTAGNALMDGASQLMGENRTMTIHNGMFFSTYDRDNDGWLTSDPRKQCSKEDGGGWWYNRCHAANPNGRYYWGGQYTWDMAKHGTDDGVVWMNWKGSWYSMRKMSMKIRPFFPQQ
Tn7 DDE FP = DD(E)-Tn7 binding inhibition, primary FP screen; P02675; FP displacement of FITC-Tn7 peptide from fibrin DD(E); 0% = median of compound wells per plate; inhibition, % at 8.3 µM; hit rate 0.13% among 370,000; AID 720508;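 active = inhibition above the mean of compounds falling within the control limits plus 3 SD of them, cut at about 14% in these data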
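Assay system: human fibrin DD(E) protein / Input: 2 µM fibrin DD(E) / Benchmarks: high control of 10 µM Aha-Tn7 peptide / Measured by: fluorescence polarization of the labelled Tn7 tracer / Medium: Tris buffer with calcium and detergent, pH 7.8 / Timing: 10 min compound pre-incubation, 3 h probe incubation at room temperature / Repeats: one replicate per compound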
KLK7 zymogen act = activates the human kallikrein-7 zymogen; activation, % at 7 µM; P49862; hit rate 0.9% among 370,000; AID 652039; purified proKLK7, EDANS-DABCYL substrate fluorescence; 100% is mature enzyme control, 0% vehicle;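 active = activation above the mean of all tested compounds plus 3 SD, computed per campaign excluding outliers beyond control limits, cut at about 13% in these data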
PLCb3 inh = PLC-beta3 (human) inhibition, primary screen. AID 720704. inhibition, % at 12.2 µM. hit rate 0.18% among 370,000. Purified PLC-beta3, fluorogenic substrate, fluorescence; in the data active = inhibition above about 11%
PLCg1 inh = inhibitors of human phospholipase C gamma1; P19174; hit rate 0.84% among 370,000; purified PLC-gamma1, fluorogenic substrate, fluorescence; inhibition, % at 12.2 µM
PLCgamma1 ctr = PLC-gamma1 inhibition, counter-screen for PLC-beta3 hits; purified PLC-gamma1, fluorogenic substrate, fluorescence; shares compounds with PLCg1 inh; hit rate 3.1% among 3,300; inhibition, % at 12.3 µM
PLCb3 confirm = confirmation of human PLC-beta3 inhibitors. shares compounds with PLCg1 inh. purified PLC-beta3, fluorogenic substrate fluorescence. inhibition, % at 12.3 µM. hit rate 1% among 3,300; in the data active = inhibition above about 11%
A number is an active result; i = inactive; nt = no result shown. Rule as the data show it, unless noted: active = inhibition above about 9.5%; inactive = the rest.

SMILES	CendR NRP1 mod	Tn6 DDE FP	Tn7 DDE FP	KLK7 zymogen act	PLCb3 inh	PLCg1 inh	PLCgamma1 ctr	PLCb3 confirm
Cc1ccc[n+](-c2[nH]c(=O)sc2/C=N/NC(=O)c2ccccc2[O-])c1	i	i	i	i	i	14	i	i
COc1ccc(OC)c(NC(=O)c2ccccc2N(Cc2ccccc2)C(=O)C(C)Cl)c1 (configuration not stated)	nt	i	i	i	i	i	nt	nt
COc1ccc(/C=N/NS(=O)(=O)c2ccccc2)cc1OC(=O)c1ccc(C)cc1	i	i	i	i	i	i	nt	nt
Cc1cc(C)cc(N(CCC#N)C(=O)CSc2nc3ccccc3c(=O)[nH]2)c1	i	i	i	i	i	9.8	i	i
COc1ccc2c(c1)C(NC(=O)C(F)(F)F)CC21CCCCC1 (configuration not stated)	nt	i	i	i	i	i	nt	nt
CC1CCCN(c2nc(NCc3ccco3)nc(N)c2[N+](=O)[O-])C1 (configuration not stated)	i	i	i	i	i	16	i	i
C=CCN(CC#CC1=CCCCC1)Cc1ccc(OC)cc1OC	nt	i	i	i	i	i	nt	nt
COCc1c(Br)c(C)[nH]c(=O)c1C#N	i	i	i	i	i	i	nt	nt
O=C(Nc1ccc(Cl)c([N+](=O)[O-])c1)c1ccncc1	i	i	i	i	i	11	i	i
O=C(Nc1ccc(F)c(Cl)c1)c1nsc(Cl)c1Cl	i	i	i	i	i	11.4	i	i
COc1cccc(-c2ccc3ncnc(NCc4ccc5c(c4)OCO5)c3c2)c1	i	i	i	i	11.8	10.9	i	i
c1ccc2c(C3OCC4(CCCC4)CO3)cccc2c1	i	i	i	i	i	9.6	i	i
C/C(=N\N(c1ccccc1)c1ccccc1)c1ccc(O)cc1	i	i	i	i	i	i	nt	nt
Cc1ccnc(NS(=O)(=O)c2cccc3nsnc23)c1	i	i	i	i	i	9.9	i	i
CC(C)(C)OC(=O)C1[C@H](O)C=CC[C@H]1S(=O)c1ccccc1 (some centres not stated)	nt	i	i	nt	i	i	nt	nt
CCCCn1nnnc1C(c1ccccc1)N1CCN(c2cccc(C(F)(F)F)n2)CC1 (configuration not stated)	i	i	i	i	i	10	i	i
CCc1c(N)nc(N)nc1Nc1ccccc1Cl	i	i	i	i	11.5	11.2	i	i
COc1ccccc1C1NC(=O)NC(C)=C1C(=O)Nc1cccc(C)c1C (configuration not stated)	i	i	i	i	i	i	nt	nt
O=C(NCc1ccccc1F)C1CCCN1C(=O)NCc1ccccc1 (configuration not stated)	i	i	i	i	13	i	i	i
CCC(C)Nc1nc2c(c(=O)[nH]c(=O)n2C)n1CCC(C)C (configuration not stated)	i	i	i	i	11	10	i	i
Cc1ccccc1OCC(=O)OCC(=O)N1CCCc2ccccc21	i	i	i	i	i	i	nt	nt
COc1cc(N(C)C)ccc1C=c1c2ccccc2n2c1cc(-c1ccccc1)[n+]2C	i	i	i	i	i	i	nt	nt
Cc1ccc2c(COC(=O)CNS(=O)(=O)c3ccccc3)cc(=O)oc2c1	i	i	i	i	i	i	nt	nt
CN(C)CCCN(CCCN(C)C)C(=S)Nc1ccc(S(=O)(=O)N2CCOCC2)cc1	i	i	i	i	i	11	i	i
CCn1c2ccccc2c2cc(NC(=O)CSc3nnc(-c4cccc(F)c4)o3)ccc21	i	i	i	i	i	13	i	i
O=C(Nc1ccccc1N1CCCC1)c1ccccc1Cl	i	i	i	i	i	i	nt	nt
Cc1ccc(OC[C@@H](O)CN2CCC(C(O)(c3ccccc3)c3ccccc3)CC2)cc1	nt	i	i	i	i	i	nt	nt
